Results from ChEMBL document CHEMBL3826928, “Incorporation of Phosphonate into Benzonaphthyridine Toll-like Receptor 7 Agonists for Adsorption to Aluminum Hydroxide” (J Med Chem, 2016).
Active and inactive are the calls of the source. The rule behind the calls is not given here.

Tests used:
Toll-like receptor 7 [1] = biological target: T1, Toll-like receptor 7 (Homo sapiens, UniProt Q9NYK1); experiment: Agonist activity at TLR7 in human PBMC assessed as induction of IL-6 secretion in supernatant after 18 hrs
T1 sequence (Q9NYK1 whole entry): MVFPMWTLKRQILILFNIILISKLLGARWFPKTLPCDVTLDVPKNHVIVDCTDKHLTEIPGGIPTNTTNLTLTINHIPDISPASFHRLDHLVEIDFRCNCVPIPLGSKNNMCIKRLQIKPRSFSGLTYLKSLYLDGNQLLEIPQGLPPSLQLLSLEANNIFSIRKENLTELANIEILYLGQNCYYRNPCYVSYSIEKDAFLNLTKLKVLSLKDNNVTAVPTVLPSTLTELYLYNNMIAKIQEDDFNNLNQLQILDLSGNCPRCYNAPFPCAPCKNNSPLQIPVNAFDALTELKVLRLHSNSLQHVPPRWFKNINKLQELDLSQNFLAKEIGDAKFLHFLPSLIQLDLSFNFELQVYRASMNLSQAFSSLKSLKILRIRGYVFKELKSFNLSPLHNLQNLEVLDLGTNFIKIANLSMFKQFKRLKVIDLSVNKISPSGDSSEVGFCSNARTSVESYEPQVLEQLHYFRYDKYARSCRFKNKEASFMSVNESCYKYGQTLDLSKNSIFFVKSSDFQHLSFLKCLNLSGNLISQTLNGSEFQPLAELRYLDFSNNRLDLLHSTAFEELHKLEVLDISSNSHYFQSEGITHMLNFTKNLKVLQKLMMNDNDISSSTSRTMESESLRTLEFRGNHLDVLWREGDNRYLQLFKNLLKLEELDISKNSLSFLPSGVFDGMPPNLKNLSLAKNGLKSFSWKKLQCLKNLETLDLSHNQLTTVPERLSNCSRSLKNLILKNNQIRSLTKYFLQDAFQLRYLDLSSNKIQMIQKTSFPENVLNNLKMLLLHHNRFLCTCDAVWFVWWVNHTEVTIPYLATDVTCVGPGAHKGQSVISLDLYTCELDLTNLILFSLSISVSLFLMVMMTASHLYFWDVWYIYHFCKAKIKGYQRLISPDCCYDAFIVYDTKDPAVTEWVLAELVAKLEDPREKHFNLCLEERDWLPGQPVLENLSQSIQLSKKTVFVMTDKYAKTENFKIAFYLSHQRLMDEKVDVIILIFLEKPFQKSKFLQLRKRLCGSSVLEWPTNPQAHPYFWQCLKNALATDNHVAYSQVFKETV
Outline: (§1)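 Isolated human PBMCs washed in PBS, resuspended in RPMI1640 with 10% heat-inactivated FBS, pyruvate, HEPES, at 1 × 10⁶ cells/mL. Compounds as in-situ sodium salts from 10 mM aqueous stocks, 3-fold 10-point dilutions from 30 μM.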

Toll-like receptor 7 [2] = biological target: T2, Toll-like receptor 7 (Mus musculus, UniProt P58681); experiment: Agonist activity at TLR7 in Balb/c mouse splenocytes assessed as induction of IL-6 secretion in supernatant after 18 hrs; assay type: cell-based
T2 sequence (P58681 whole entry): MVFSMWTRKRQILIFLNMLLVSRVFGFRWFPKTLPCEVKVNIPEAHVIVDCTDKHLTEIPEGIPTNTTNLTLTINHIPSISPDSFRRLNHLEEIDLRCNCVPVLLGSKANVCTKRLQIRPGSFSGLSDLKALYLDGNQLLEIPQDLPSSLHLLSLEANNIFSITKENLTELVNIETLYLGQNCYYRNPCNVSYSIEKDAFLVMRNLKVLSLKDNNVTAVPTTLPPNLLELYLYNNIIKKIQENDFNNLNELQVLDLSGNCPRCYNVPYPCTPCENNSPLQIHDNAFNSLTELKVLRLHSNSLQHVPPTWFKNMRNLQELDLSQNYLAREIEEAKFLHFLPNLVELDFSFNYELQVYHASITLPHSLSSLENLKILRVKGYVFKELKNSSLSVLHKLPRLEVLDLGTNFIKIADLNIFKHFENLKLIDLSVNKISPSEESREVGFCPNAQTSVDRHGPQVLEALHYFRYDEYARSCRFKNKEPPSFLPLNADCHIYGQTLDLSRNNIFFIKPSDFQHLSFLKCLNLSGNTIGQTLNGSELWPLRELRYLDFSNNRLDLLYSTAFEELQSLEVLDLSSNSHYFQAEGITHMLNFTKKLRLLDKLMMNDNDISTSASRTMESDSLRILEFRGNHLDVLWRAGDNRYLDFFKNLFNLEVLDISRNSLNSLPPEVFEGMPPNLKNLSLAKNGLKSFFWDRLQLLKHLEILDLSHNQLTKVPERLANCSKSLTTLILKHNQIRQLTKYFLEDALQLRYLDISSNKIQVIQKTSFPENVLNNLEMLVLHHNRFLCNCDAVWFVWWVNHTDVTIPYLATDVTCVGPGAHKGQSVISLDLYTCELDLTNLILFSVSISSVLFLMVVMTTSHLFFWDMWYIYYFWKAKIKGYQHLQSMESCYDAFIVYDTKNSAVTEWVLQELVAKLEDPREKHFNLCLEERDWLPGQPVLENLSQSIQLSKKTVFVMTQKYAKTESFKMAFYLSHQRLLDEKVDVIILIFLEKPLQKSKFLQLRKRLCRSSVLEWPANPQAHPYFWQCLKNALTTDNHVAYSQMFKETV
Outline: (§2)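 Spleens from female BALB/c mice (6−10 weeks), single-cell suspension, RBC lysis; 5 × 10⁵ splenocytes per well in RPMI 1640 with 10% FCS, 2-ME. Compounds as sodium salts (1 equiv NaOH) from 10 mM water stocks, 3-fold 10-point dilutions from 30 μM.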

[3] = biological target: T3, Toll-like receptor 8 (Homo sapiens) (UniProt Q9NR97); experiment: Agonist activity at human TLR8 expressed in HEK293 cells up to 30 uM incubated for 6 hrs by luciferase reporter gene assay relative to resiquimod; assay type: cell-based
T3 sequence (whole entry): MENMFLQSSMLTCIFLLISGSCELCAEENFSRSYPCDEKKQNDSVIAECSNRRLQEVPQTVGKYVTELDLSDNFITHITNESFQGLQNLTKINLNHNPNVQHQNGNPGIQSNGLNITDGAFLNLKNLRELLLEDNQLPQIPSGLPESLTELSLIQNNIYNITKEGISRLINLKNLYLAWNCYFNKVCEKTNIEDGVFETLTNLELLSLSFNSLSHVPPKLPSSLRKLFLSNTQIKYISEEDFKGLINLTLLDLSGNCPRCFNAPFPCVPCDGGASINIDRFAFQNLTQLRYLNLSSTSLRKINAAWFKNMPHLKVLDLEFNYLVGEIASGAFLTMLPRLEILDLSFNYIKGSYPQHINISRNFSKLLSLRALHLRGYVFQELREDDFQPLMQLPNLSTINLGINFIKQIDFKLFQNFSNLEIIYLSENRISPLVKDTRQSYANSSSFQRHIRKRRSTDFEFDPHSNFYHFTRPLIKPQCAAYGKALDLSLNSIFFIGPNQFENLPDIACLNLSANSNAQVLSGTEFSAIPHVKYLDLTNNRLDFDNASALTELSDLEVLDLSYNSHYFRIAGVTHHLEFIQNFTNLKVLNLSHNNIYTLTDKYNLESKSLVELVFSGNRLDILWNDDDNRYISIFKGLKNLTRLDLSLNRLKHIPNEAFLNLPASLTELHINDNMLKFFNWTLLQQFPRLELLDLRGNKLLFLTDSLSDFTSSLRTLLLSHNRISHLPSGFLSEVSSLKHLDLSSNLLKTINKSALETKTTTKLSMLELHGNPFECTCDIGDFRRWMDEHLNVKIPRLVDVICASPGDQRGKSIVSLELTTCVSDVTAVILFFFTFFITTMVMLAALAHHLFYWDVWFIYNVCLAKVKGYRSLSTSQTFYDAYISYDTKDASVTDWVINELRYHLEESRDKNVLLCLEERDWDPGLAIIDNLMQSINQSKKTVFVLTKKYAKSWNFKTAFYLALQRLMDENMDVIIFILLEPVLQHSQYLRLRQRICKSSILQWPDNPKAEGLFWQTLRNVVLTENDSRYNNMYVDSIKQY

[4] = biological target: T4, Toll-like receptor 7 (Mus musculus) (UniProt P58681); experiment: Agonist activity at TLR7 in Balb/c mouse splenocytes assessed as induction of IL-6 secretion in supernatant after 18 hrs relative to resiquimod; assay type: cell-based; outline: as §2
T4 sequence (whole entry): T2 sequence (P58681 whole entry)

[5] = biological target: T5, Toll-like receptor 7 (Homo sapiens) (UniProt Q9NYK1); experiment: Agonist activity at human TLR7 expressed in HEK293 cells incubated for 6 hrs by luciferase reporter gene assay relative to resiquimod; assay type: cell-based
T5 sequence (whole entry): T1 sequence (Q9NYK1 whole entry)
Outline: (§3)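 HEK293 stably carrying NF-κB-firefly luciferase reporter plus human TLR7 (best resiquimod-responding clone), maintained under puromycin/blasticidin. 25 000 cells per well in DMEM with 3% FCS.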

Toll-like receptor 7 [6] = biological target: T1, Toll-like receptor 7; experiment: Agonist activity at human TLR7 expressed in HEK293 cells incubated for 6 hrs by luciferase reporter gene assay; assay type: cell-based; outline: as §3
[7] = biological target: T5, Toll-like receptor 7 (Homo sapiens); experiment: Agonist activity at TLR7 in human PBMC assessed as induction of IL-6 secretion in supernatant after 18 hrs relative to resiquimod; assay type: cell-based; outline: as §1
[8] = biological target: T4, Toll-like receptor 7 (Mus musculus); experiment: Agonist activity at TLR7 in Balb/c mouse splenocytes assessed as IL-6 level in supernatant after 18 hrs; assay type: cell-based; outline: as §2
[9] = biological target: T5, Toll-like receptor 7 (Homo sapiens); experiment: Agonist activity at TLR7 in human PBMC assessed as IL-6 level in supernatant after 18 hrs; outline: as §1

Row | %max [5] | EC50 (Toll-like receptor 7 [6]) | EC50 (Toll-like receptor 7 [1]) | %max [7] | Activity [8] | Activity [9] | Compound | EC50 (Toll-like receptor 7 [1]; read-out: EC50) | EC50 (Toll-like receptor 7 [2]) | Activity [3] | %max [4]
1 | – | – | – | – | – | – | Cc1ccc2c(c1)nc(N)c1ncc(CCc3ccc(OCCCC(F)(F)P(=O)(O)O)cc3C)cc12 | 1600 nM | 3200 nM | < 5% | 47%
2 | – | – | – | – | – | – | COc1ccc(CCc2cnc3c(N)nc4cc(CCP(=O)(O)O)ccc4c3c2)c(C)c1 | 400 nM | 130 nM | < 5% | 124%
3 | 112% | 5600 nM | Not Active | inactive | – | – | COc1ccc(CCc2cnc3c(N)nc4cc(C(=O)P(=O)(O)O)ccc4c3c2)c(C)c1 | – | 14000 nM | < 5% | 117%
4 | – | – | – | – | – | – | Cc1cc(OCCCP(=O)(O)O)ccc1CCc1cnc2c(N)nc3cc(CCC(=O)O)ccc3c2c1 | 290 nM | 310 nM | < 5% | 100%
5 | 94% | 3100 nM | – | 55% | – | – | Cc1ccc2c(c1)nc(N)c1ncc(CCc3ccc(OCCOCCOCCP(=O)(O)O)cc3C)cc12 | 8200 nM | 3600 nM | < 5% | 83%
6 | – | – | – | – | – | – | COc1ccc(CCc2cnc3c(N)nc4cc(/C=C(\F)P(=O)(O)O)ccc4c3c2)c(C)c1 | 3400 nM | 570 nM | < 5% | 220%
7 | – | – | – | – | – | – | COc1ccc(CCc2cnc3c(N)nc4cc(C(=O)C(F)(F)P(=O)(O)O)ccc4c3c2)c(C)c1 | 7800 nM | 3400 nM | < 5% | 100%
8 | – | – | – | – | 600 pg/mL | 12500 pg/mL | CCOCc1nc2c(N)nc3ccccc3c2n1CC(C)(C)O | – | – | – | –

Row | Compound | %max [5] | EC50 (Toll-like receptor 7 [6]) | EC50 (Toll-like receptor 7 [1]) | %max [7] | Activity [8] | Activity [9] | EC50 (Toll-like receptor 7 [1]; read-out: EC50) | EC50 (Toll-like receptor 7 [2]) | Activity [3] | %max [4]
9 | COc1ccc(CCc2cnc3c(N)nc4cc(/C=C/P(=O)(O)O)ccc4c3c2)c(C)c1 | – | 150 nM | – | – | – | – | 1700 nM | 2500 nM | < 5% | 81%
